Experimental data published in article PMC6933791 (ACS Omega, 2019).

Assays:
[1] = test system: Na+/K+-ATPase α1,2,3 subunit of the porcine cortex; assay: Na+/K+-ATPase inhibition assay; type: biochemical; conditions: 0.1 μM compound, 30 min co-incubation, positive control = 100% activity
Summary of the method: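 Porcine cortex Na+/K+-ATPase (α1,2,3; 0.05 U/mL) was preincubated 30 min with test compound (0.1 μM) in 40 mM Tris–HCl pH 7.5, 80 mM NaCl, 1 mM EDTA and 8 mM MgAc2. ATP (4 mM) was then added and the reaction stopped after 30 min. Released Pi was read by malachite green at 600 nm after subtracting the no-enzyme control. Uninhibited enzyme defined 100% activity. Run in triplicate.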

A549 cells [2] = assay: Cell binding of radiolabeled compound; parameters: species or system human
Summary of the method: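 A549 and MRC-5 cells were grown in DMEM with 10% FBS and 1% penicillin/streptomycin (37 °C, 5% CO2), trypsinised, resuspended in PBS pH 7.4 and trypan-blue counted. Labelled test compound (0.1 μM), 99mTc-chelator alone (1.3 μM), or test compound plus 10-fold excess unlabelled cardenolide was shaken with 250 000 viable cells/tube (140 rpm, 120 min, 37 °C). Pellets were counted. Three biological × three technical replicates.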

[3] = Biodistribution in healthy mice; type: in vivo, BALB/c mice; conditions: i.v.
[4] = Radiochemical stability in saline; type: physicochemical; conditions: NaCl 0.9% (w/v), room temperature (23 °C), up to 24 h
Summary of the method: (§1)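 The 99mTc-labelled test compound was incubated in 0.9% NaCl at 23 °C or in plasma at 37 °C with agitation. Samples were taken at 1, 2, 4, 8 and 24 h. Radiochemical purity was measured by TLC in acetone (free pertechnetate) and glacial acetic acid/water 15:85 (99mTcO2), with strips counted by scintillation. There were 6 samples per time point, each assessed in duplicate.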

[5] = Blood clearance in healthy mice; type: in vivo; conditions: healthy BALB/c mice, i.v. tail vein
Summary of the method: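 Female BALB/c mice (20 g, 8 weeks old; n = 6 per time point) received 100 μL (3.7 MBq) of diluted 99mTc-labelled test compound (final volume 1800 μL) by tail vein. Blood was sampled at 5, 15, 30, 60, 120 and 240 min, weighed and counted for radioactivity. Percent injected dose per mL blood (%ID/mL) was plotted against time.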

[6] = Radiochemical stability in plasma; type: in vitro ADME; conditions: 37 °C, under agitation, up to 24 h
Summary of the method: as §1

A549 cells [7] = assay: MTT cell viability assay, A549; type: cell-based; conditions: read-out: IC50 A549 cell line, 48 h, human non-small-cell lung cancer A549
Summary of the method: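 A549 cells (1 × 10^4/well), cultured in DMEM with 10% FBS and antibiotics, were exposed to a range of concentrations of the […] test compound for 48 h. MTT was added (1 mg/mL final) for 4 h at 37 °C, formazan was dissolved in DMSO, and absorbance was read at 570 nm. Cells given 0.5% DMSO defined 100% viability. IC50 came from dose–response curves.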

MRC-5 cells = assay: MTT cell viability assay, MRC-5; type: cell-based; conditions: read-out: IC50 non-tumor MRC-5 cell line, 48 h, human fetal lung fibroblast MRC-5

In the case of `C[C@]12CC[C@H](O)C[C@H]1CC[C@@H]1[C@@H]2CC[C@]2(C)[C@@H](C3=CC(=O)OC3)CC[C@]12O` [DIG, digitoxigenin], the “Na+/K+-ATPase enzymatic activity remaining” value [1] is reported as “less than 50%”.
For `O=C(O)CN(CCN(CC(=O)O)CC(=O)O)CCN(CC(=O)O)CC(=O)O` [DTPA, diethylenetriaminepentaacetic acid], the “Na+/K+-ATPase enzymatic activity remaining” value [1] was “no influence”.
With `O=C([O-])CN(CCN(CC(=O)[O-])CC(=O)[O-])CCN(CC(=O)[O-])CC(=O)[O-].[99Tc+4]` [^99mTc-DTPA, reference compound] the “Affinity to A549 cancer cells” value (A549 cells [2]; 1.3 μM, 2 h incubation, 37 °C) was “low affinity”.
With ^99mTc-DTPA–digitoxigenin the “Binding to A549 cells when co-incubated with free digitoxigenin” value (A549 cells [2]; 0.1 μM, 10-fold excess of free digitoxigenin, 2 h) was “reduced to the rate of non-tumor MRC-5 cells”, the “Binding to A549 cells compared with non-tumor MRC-5 cells” value (A549 cells [2]; 0.1 μM, 2 h incubation, 37 °C) was “significantly higher binding” and the “Biodistribution, blood” value ([3]; 30 min) was 0.51 %ID/g. The “Biodistribution, heart” value ([3]; 30 min) was 0.31 %ID/g, the “Biodistribution, intestine” value ([3]; 30 min) was 24.97 %ID/g and the “Biodistribution, kidney” value ([3]; 30 min) was 1.64 %ID/g. The “Biodistribution, liver” value ([3]; 30 min) was 4.74 %ID/g, the “Biodistribution, lungs” value ([3]; 30 min) was 1.46 %ID/g and the “Biodistribution, muscle” value ([3]; 30 min) was 0.50 %ID/g. The “Biodistribution, spleen” value ([3]; 30 min) was 0.90 %ID/g, the “Biodistribution, thyroid” value ([3]; 30 min) was 0.59 %ID/g and the “Biodistribution, blood” value ([3]; 2 h) was 0.43 %ID/g. The “Biodistribution, heart” value ([3]; 2 h) was 0.32 %ID/g, the “Biodistribution, intestine” value ([3]; 2 h) was 27.06 %ID/g and the “Biodistribution, kidney” value ([3]; 2 h) was 1.48 %ID/g. The “Biodistribution, liver” value ([3]; 2 h) was 2.34 %ID/g, the “Biodistribution, lungs” value ([3]; 2 h) was 0.6 %ID/g and the “Biodistribution, muscle” value ([3]; 2 h) was 0.26 %ID/g. For the same compound, the “Biodistribution, spleen” value ([3]; 2 h) was 0.85 %ID/g, the “Biodistribution, thyroid” value ([3]; 2 h) was 0.59 %ID/g and the “Radiochemical stability in saline” value [4] was “remained stable”. The Blood half-life [5] was 11.7 min, the “Na+/K+-ATPase enzymatic activity remaining” value [1] was “less than 50%” and the “Radiochemical stability in plasma” value [6] was “remained stable”. The IC50 (A549 cells [7]) was 120 nM and the IC50 (MRC-5 cells) was 780 nM.
